Non-standard residues stand in square brackets, D forms with d. Residues, ends and D or L forms follow the SMILES beside them. Lys(Me2) = CN(C)CCCC[C@H](N)C(=O)O; hLys = NCCCCC[C@H](N)C(=O)O; Nlys = NCCCCNCC(=O)O A value given as a limit tells only on which side of the number the result lay.

In data set [1] the test system is CD40 mRNA. Briefly: […] CD40 expression in BCL1 cells treated with 1 uM peptide nucleic acid (PNA)conjugate; n=3. The class given is functional, cell-based. The settings on record: Mus musculus. In outline: (§1)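 Mouse BCL1 cells in DMEM with 10% FBS, given conjugate at 1, 3 or 10 μM by free uptake (no transfection agent) for 3 days. Cells trypsinised and stained 1 h with FITC anti-CD40 (HM40-3) or isotype control, then surface CD40 read by flow cytometry. Results are % untreated control, mean ± SD, n = 3.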

The subject of data set [2] is CD40 mRNA. The experiment in a line: […] CD40 expression in BCL1 cells treated with 3 uM peptide nucleic acid (PNA)conjugate; n=3. The conditions noted are these: Mus musculus. It is filed as functional, cell-based. In outline: as §1
The test system of data set [3] is CD40 mRNA. The experiment in a line: […] CD40 expression in BCL1 cells treated with 10 uM peptide nucleic acid (PNA)conjugate; n=3. The settings on record: Mus musculus. It is filed as functional, cell-based. The procedure, abridged: as §1
The test system of data set [4] is BCL1. Briefly: Inhibitory concentration against BCL1 cell proliferation in WST-1 assay. It is filed as functional, Mus musculus. In outline:
(§2)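 BCL1 cells, 2000 per well, grown in DMEM with 10% FBS at 37 °C and 5% CO2. Exposed to conjugate for 3 days, then viable cells read by WST-1 absorbance at 450 nm. Value is the concentration at which absorbance fell below 50% of untreated control; triplicates.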

Data set [5] is described as follows: Half-life of the conjugate when treated with 10% foetal bovine serum for enzymatic stability. It is filed as ADME, Bos taurus. The conditions noted are these: cattle. The procedure, abridged:
(§3)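 Conjugates at 20 μM in 10% FBS RPMI 1640 medium or 25% mouse serum (Hepes-stabilised, diluted in PBS, pH 7.1–7.4), incubated at 37 °C. Sampled to 168 h (FBS) or 48 h (serum); proteins precipitated with 10% DCA, PNA 6mer internal standard added. Analysed by C3 RP-HPLC at 60 °C; t1/2 from normalised full-length peak area versus time.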

A short description of data set [6]: Half-life of the conjugate when treated with 25% murine serum for enzymatic stability; No data available. The conditions noted are these: mouse. The class given is ADME. In outline: as §3
Data set [7] concerns BCL1. The experiment in a line: Inhibitory concentration against BCL1 cell proliferation in WST-1 assay; Range 10-20. It is filed as functional, Mus musculus. The procedure, abridged:
as §2
In general terms: Tetrazolium dyes change colour on reduction, which living cells bring about.

Data set [8] can be described thus: Half-life of the conjugate when treated with 25% murine serum for enzymatic stability; Range 2-3 h. The conditions noted are these: mouse. The class given is ADME. The procedure, abridged:
as §3

As a reminder, the half-life is the time in which the quantity being followed falls by half. A higher half-life goes with slow decline. For `CN(C)CCCC[C@H](NC(=O)[C@H](CCCCN)NC(=O)[C@H](CCCCN(C)C)NC(=O)[C@H](CCCCN)NC(=O)[C@H](CCCCN(C)C)NC(=O)[C@H](CCCCN)NC(=O)[C@H](CCCCN(C)C)NC(=O)[C@@H](N)CCCCN)C(=O)N[C@H](C=O)CCCCN` (H-K[Lys(Me2)]K[Lys(Me2)]K[Lys(Me2)]K[Lys(Me2)]K-aldehyde), the UTC with CD40 mRNA [1] turned out to be 96%; in the data set on CD40 mRNA [2], 89%; in the data set on CD40 mRNA [3] it was 53%. Moreover, the “IC50 for cell proliferation” value in the data set with BCL1 [4] is 20 µM. Moreover, in data set [5], the half-life was greater than 168 h. The T1/2 result in data set [6] is reported as “No data available”.

One may read the IC50 as the concentration needed to halve the response being measured. A low value points to higher potency. Consider `NCCCC[C@H](NC(=O)CN(CCCCN)C(=O)[C@H](CCCCN)NC(=O)CN(CCCCN)C(=O)[C@H](CCCCN)NC(=O)CN(CCCCN)C(=O)[C@H](CCCCN)NC(=O)CN(CCCCN)C(=O)[C@@H](N)CCCCN)C(=O)O` (H-K[Nlys]K[Nlys]K[Nlys]K[Nlys]K-OH), for which the UTC in the data set with CD40 mRNA [1] turned out to be 111%; in the data set with CD40 mRNA [2], 96%; in the data set on CD40 mRNA [3], 70%. Moreover, the IC50 with BCL1 [7] was 20 µM. The same molecule registered a half-life in data set [5] greater than 168 h. For the same molecule, in data set [6], the T1/2 result is given as “No data available”.

As to `NCCCCC[C@H](NC(=O)[C@H](CCCCN)NC(=O)[C@H](CCCCCN)NC(=O)[C@H](CCCCN)NC(=O)[C@H](CCCCCN)NC(=O)[C@H](CCCCN)NC(=O)[C@H](CCCCCN)NC(=O)[C@@H](N)CCCCN)C(=O)N[C@H](C=O)CCCCN` (H-K[hLys]K[hLys]K[hLys]K[hLys]K-aldehyde), the UTC with CD40 mRNA [1] amounted to 81%; in the data set on CD40 mRNA [2], 61%; in the data set with CD40 mRNA [3], 32%. Also, the “IC50 for cell proliferation” value in the data set on BCL1 [4] was greater than 20 µM. In addition, the half-life in data set [5] was greater than 168 h. Further, the T1/2 result in data set [6] is “No data available”.

As for `N=C(N)NCCC[C@H](NC(=O)[C@H](CCCNC(=N)N)NC(=O)[C@H](CCCNC(=N)N)NC(=O)[C@H](CCCNC(=N)N)NC(=O)[C@H](CCCNC(=N)N)NC(=O)[C@H](CCCNC(=N)N)NC(=O)[C@H](CCCNC(=N)N)NC(=O)[C@@H](N)CCCNC(=N)N)C(=O)N[C@H](C=O)CCCCN` (H-RRRRRRRRK-aldehyde), the UTC in the data set on CD40 mRNA [1] turned out to be 102%; in the data set on CD40 mRNA [2], 81%; in the data set on CD40 mRNA [3] it was 60%. Also, the “IC50 for cell proliferation” value in the data set on BCL1 [4] was greater than 20 µM. The results for the half-life in data set [5] and in data set [8] were 20 h and 3 h, respectively.

On to `CN(C)CCCC[C@H](NC(=O)[C@H](CCCCN(C)C)NC(=O)[C@H](CCCCN)NC(=O)[C@H](CCCCN(C)C)NC(=O)[C@H](CCCCN(C)C)NC(=O)[C@H](CCCCN)NC(=O)[C@H](CCCCN(C)C)NC(=O)[C@@H](N)CCCCN(C)C)C(=O)N[C@H](C=O)CCCCN` (H-[Lys(Me2)][Lys(Me2)]K[Lys(Me2)][Lys(Me2)]K[Lys(Me2)][Lys(Me2)]K-aldehyde), for which the UTC in the data set with CD40 mRNA [1] was found to be 91%; in the data set on CD40 mRNA [2], 89%; with CD40 mRNA [3], 63%. Besides, in the data set on BCL1 [4], the “IC50 for cell proliferation” value is greater than 20 µM. For the same molecule, the half-life in data set [5] is greater than 168 h. Also, the T1/2 entry in data set [6] is “No data available”.

The values above are taken from ChEMBL document CHEMBL1141128, “Structure-activity relationship study on a simple cationic peptide motif for cellular delivery of antisense peptide nucleic acid” (J Med Chem, 2005).
